# Results as given in ChEMBL document CHEMBL1132274, “2,7-Disubstituted amidofluorenone derivatives as inhibitors of human telomerase” (J Med Chem, 1999).
# The source made the active and inactive calls. The calls are words filed in the database; no cut-off is given here.
# Molecular target: Telomerase reverse transcriptase (Homo sapiens, UniProt O14746)
# Experiment: Inhibitory activity against telomerase
# Procedure, shortened: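 Modified TRAP with extract from exponentially growing A2780 ovarian carcinoma cells. Telomerase then inactivated at 80 °C for 5 min, CX primer and Taq added, 31 PCR cycles. Products analysed by denaturing PAGE with phosphorimaging/autoradiography, or by filter scintillation counting.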
# Telomerase reverse transcriptase, sequence (O14746 whole entry): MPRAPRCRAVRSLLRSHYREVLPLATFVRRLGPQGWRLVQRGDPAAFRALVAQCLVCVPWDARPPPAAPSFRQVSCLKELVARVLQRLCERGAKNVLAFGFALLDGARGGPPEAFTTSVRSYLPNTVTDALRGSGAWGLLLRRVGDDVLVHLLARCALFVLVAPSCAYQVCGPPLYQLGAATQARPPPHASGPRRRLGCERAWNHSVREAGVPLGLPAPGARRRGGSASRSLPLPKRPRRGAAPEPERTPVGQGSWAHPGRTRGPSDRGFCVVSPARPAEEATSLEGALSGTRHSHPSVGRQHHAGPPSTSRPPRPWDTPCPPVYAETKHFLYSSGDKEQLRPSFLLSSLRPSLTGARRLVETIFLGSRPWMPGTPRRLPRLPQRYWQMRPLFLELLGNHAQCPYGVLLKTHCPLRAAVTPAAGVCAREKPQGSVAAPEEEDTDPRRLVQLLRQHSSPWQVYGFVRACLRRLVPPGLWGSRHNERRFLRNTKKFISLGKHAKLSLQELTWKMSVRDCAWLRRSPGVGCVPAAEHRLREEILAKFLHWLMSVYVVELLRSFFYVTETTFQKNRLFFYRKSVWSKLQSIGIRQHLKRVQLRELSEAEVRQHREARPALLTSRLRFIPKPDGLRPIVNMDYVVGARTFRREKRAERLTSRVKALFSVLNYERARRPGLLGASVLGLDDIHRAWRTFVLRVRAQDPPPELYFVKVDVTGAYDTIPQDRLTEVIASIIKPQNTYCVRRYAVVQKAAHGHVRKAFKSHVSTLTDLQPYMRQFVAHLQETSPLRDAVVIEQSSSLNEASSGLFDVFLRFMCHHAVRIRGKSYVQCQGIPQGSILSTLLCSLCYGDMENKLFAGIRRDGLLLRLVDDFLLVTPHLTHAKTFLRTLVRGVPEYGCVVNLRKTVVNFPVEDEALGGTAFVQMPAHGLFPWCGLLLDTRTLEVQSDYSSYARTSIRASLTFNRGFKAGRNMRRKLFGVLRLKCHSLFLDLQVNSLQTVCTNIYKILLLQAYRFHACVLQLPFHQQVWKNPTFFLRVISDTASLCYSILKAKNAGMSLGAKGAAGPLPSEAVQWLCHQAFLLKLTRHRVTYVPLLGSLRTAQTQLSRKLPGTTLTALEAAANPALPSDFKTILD
row,IC50 [µM],SMILES
1,> 50,O=C(CCN1CCOCC1)Nc1ccc2c(c1)C(=O)c1cc(NC(=O)CCN3CCOCC3)ccc1-2
2,> 20,C[N+]1(CCC(=O)Nc2ccc3c(c2)C(=O)c2cc(NC(=O)CC[N+]4(C)CCCCC4CCO)ccc2-3)CCCCC1CCO (centres undefined)

# Further lines, the compound ahead of its results:
row,SMILES,IC50 [µM]
1,O=C(CCN1CCC(O)CC1)Nc1ccc2c(c1)C(=O)c1cc(NC(=O)CCN3CCC(O)CC3)ccc1-2,18.5
2,O=C(CCN1CCN(c2ccccc2)CC1)Nc1ccc2c(c1)C(=O)c1cc(NC(=O)CCN3CCN(c4ccccc4)CC3)ccc1-2,> 50
3,CCC1CCCC[N+]1(C)CCC(=O)Nc1ccc2c(c1)C(=O)c1cc(NC(=O)CC[N+]3(C)CCCCC3CC)ccc1-2 (centres undefined),> 20
4,O=C(CCN1CCCCC1)Nc1ccc2c(c1)C(=O)c1cc(NC(=O)CCN3CCCCC3)ccc1-2,9
5,O=C(CCN1CCN(Cc2ccccc2)CC1)Nc1ccc2c(c1)C(=O)c1cc(NC(=O)CCN3CCN(Cc4ccccc4)CC3)ccc1-2,> 50

# Molecular target: DNA polymerase I, thermostable (Thermus aquaticus) (UniProt P19821)
# Experiment: Inhibitory activity against taq polymerase at 50 uM; Significant
# DNA polymerase I, thermostable (Thermus aquaticus), sequence (P19821 whole entry): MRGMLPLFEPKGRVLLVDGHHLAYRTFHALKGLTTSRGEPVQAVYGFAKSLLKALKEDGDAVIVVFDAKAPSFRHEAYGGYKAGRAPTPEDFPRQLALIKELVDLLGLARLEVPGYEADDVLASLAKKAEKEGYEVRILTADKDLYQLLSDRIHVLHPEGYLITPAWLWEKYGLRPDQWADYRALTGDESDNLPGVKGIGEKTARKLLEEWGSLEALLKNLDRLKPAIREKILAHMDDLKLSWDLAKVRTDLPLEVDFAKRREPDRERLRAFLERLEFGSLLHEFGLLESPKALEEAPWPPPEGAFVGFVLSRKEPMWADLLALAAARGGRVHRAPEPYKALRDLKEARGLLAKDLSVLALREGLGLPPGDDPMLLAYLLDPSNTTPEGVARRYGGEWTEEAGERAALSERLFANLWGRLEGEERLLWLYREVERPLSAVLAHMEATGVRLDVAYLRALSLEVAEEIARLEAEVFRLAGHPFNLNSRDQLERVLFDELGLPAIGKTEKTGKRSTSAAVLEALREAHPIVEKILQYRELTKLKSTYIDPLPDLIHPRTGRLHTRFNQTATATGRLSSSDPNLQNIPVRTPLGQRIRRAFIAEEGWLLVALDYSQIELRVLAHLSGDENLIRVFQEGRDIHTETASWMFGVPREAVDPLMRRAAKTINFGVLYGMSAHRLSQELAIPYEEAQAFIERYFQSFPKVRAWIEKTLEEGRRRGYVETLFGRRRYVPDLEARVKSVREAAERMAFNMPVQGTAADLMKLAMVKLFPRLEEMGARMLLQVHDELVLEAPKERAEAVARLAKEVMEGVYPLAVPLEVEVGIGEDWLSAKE
row,inhibition,SMILES
1,Significant,C[N+]1(CCC(=O)Nc2ccc3c(c2)C(=O)c2cc(NC(=O)CC[N+]4(C)CCCCC4CCO)ccc2-3)CCCCC1CCO (centres undefined)

# Tested on: CH1
# Experiment: Cytotoxicity measured in human ovarian cell line CH1 using sulforhodamine B (SRB) assay.
# Type: functional, cell-based
# Procedure, shortened: (§1)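 SRB growth-inhibition assay in human ovarian carcinoma cells: 3000–6000 cells/well attached overnight, then salts (dissolved at 500 μM in water) added in quadruplicate at final 0.05, 0.25, 1, 5 and 25 μM. After 96 h, cells fixed with ice-cold 10% TCA and stained with 0.4% SRB. Mean A540 expressed as % of untreated control; IC50 = concentration giving 50% growth inhibition.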
row,SMILES,IC50 [µM]
1,O=C(CCN1CCOCC1)Nc1ccc2c(c1)C(=O)c1cc(NC(=O)CCN3CCOCC3)ccc1-2,> 25
2,O=C(CCN1CCC(O)CC1)Nc1ccc2c(c1)C(=O)c1cc(NC(=O)CCN3CCC(O)CC3)ccc1-2,> 25
3,C[N+]1(CCC(=O)Nc2ccc3c(c2)C(=O)c2cc(NC(=O)CC[N+]4(C)CCCCC4CCO)ccc2-3)CCCCC1CCO (centres undefined),3.15
4,O=C(CCN1CCN(c2ccccc2)CC1)Nc1ccc2c(c1)C(=O)c1cc(NC(=O)CCN3CCN(c4ccccc4)CC3)ccc1-2,> 25
5,CCC1CCCC[N+]1(C)CCC(=O)Nc1ccc2c(c1)C(=O)c1cc(NC(=O)CC[N+]3(C)CCCCC3CC)ccc1-2 (centres undefined),2.35
6,O=C(CCN1CCCCC1)Nc1ccc2c(c1)C(=O)c1cc(NC(=O)CCN3CCCCC3)ccc1-2,7.6
7,O=C(CCN1CCN(Cc2ccccc2)CC1)Nc1ccc2c(c1)C(=O)c1cc(NC(=O)CCN3CCN(Cc4ccccc4)CC3)ccc1-2,> 25

# Molecular target: DNA polymerase I, thermostable (Thermus aquaticus) (UniProt P19821)
# Experiment: Inhibitory activity against taq polymerase at 10 uM; No inhibition
row,inhibition,SMILES
1,inactive,O=C(CCN1CCOCC1)Nc1ccc2c(c1)C(=O)c1cc(NC(=O)CCN3CCOCC3)ccc1-2
2,inactive,C[N+]1(CCC(=O)Nc2ccc3c(c2)C(=O)c2cc(NC(=O)CC[N+]4(C)CCCCC4CCO)ccc2-3)CCCCC1CCO (centres undefined)

# The remaining lines, values behind:
row,SMILES,inhibition
1,O=C(CCN1CCC(O)CC1)Nc1ccc2c(c1)C(=O)c1cc(NC(=O)CCN3CCC(O)CC3)ccc1-2,inactive
2,O=C(CCN1CCN(c2ccccc2)CC1)Nc1ccc2c(c1)C(=O)c1cc(NC(=O)CCN3CCN(c4ccccc4)CC3)ccc1-2,inactive
3,CCC1CCCC[N+]1(C)CCC(=O)Nc1ccc2c(c1)C(=O)c1cc(NC(=O)CC[N+]3(C)CCCCC3CC)ccc1-2 (centres undefined),inactive
4,O=C(CCN1CCCCC1)Nc1ccc2c(c1)C(=O)c1cc(NC(=O)CCN3CCCCC3)ccc1-2,inactive
5,O=C(CCN1CCN(Cc2ccccc2)CC1)Nc1ccc2c(c1)C(=O)c1cc(NC(=O)CCN3CCN(Cc4ccccc4)CC3)ccc1-2,inactive

# Tested on: A2780
# Experiment: Cytotoxicity measured in human ovarian cell line A2780 using sulforhodamine B (SRB) assay
# Type: functional, cell-based
# Procedure, shortened: as §1
row,SMILES,IC50 [µM]
1,O=C(CCN1CCOCC1)Nc1ccc2c(c1)C(=O)c1cc(NC(=O)CCN3CCOCC3)ccc1-2,> 25
2,O=C(CCN1CCC(O)CC1)Nc1ccc2c(c1)C(=O)c1cc(NC(=O)CCN3CCC(O)CC3)ccc1-2,> 25
3,C[N+]1(CCC(=O)Nc2ccc3c(c2)C(=O)c2cc(NC(=O)CC[N+]4(C)CCCCC4CCO)ccc2-3)CCCCC1CCO (centres undefined),5.2
4,O=C(CCN1CCN(c2ccccc2)CC1)Nc1ccc2c(c1)C(=O)c1cc(NC(=O)CCN3CCN(c4ccccc4)CC3)ccc1-2,> 25
5,CCC1CCCC[N+]1(C)CCC(=O)Nc1ccc2c(c1)C(=O)c1cc(NC(=O)CC[N+]3(C)CCCCC3CC)ccc1-2 (centres undefined),2.9
6,O=C(CCN1CCCCC1)Nc1ccc2c(c1)C(=O)c1cc(NC(=O)CCN3CCCCC3)ccc1-2,11
7,O=C(CCN1CCN(Cc2ccccc2)CC1)Nc1ccc2c(c1)C(=O)c1cc(NC(=O)CCN3CCN(Cc4ccccc4)CC3)ccc1-2,> 25

# Molecular target: DNA polymerase I, thermostable (Thermus aquaticus) (UniProt P19821)
# Experiment: Inhibitory activity against taq polymerase at 50 uM; Slight
row,inhibition,SMILES
1,Weak inhibition,CCC1CCCC[N+]1(C)CCC(=O)Nc1ccc2c(c1)C(=O)c1cc(NC(=O)CC[N+]3(C)CCCCC3CC)ccc1-2 (centres undefined)

# Molecular target: DNA polymerase I, thermostable (Thermus aquaticus) (UniProt P19821)
# Experiment: Inhibitory activity against taq polymerase at 20 uM; No inhibition
row,inhibition,SMILES
1,inactive,O=C(CCN1CCOCC1)Nc1ccc2c(c1)C(=O)c1cc(NC(=O)CCN3CCOCC3)ccc1-2
2,inactive,C[N+]1(CCC(=O)Nc2ccc3c(c2)C(=O)c2cc(NC(=O)CC[N+]4(C)CCCCC4CCO)ccc2-3)CCCCC1CCO (centres undefined)

# More lines, now with the values behind:
row,SMILES,inhibition
1,O=C(CCN1CCC(O)CC1)Nc1ccc2c(c1)C(=O)c1cc(NC(=O)CCN3CCC(O)CC3)ccc1-2,inactive
2,O=C(CCN1CCN(c2ccccc2)CC1)Nc1ccc2c(c1)C(=O)c1cc(NC(=O)CCN3CCN(c4ccccc4)CC3)ccc1-2,inactive
3,CCC1CCCC[N+]1(C)CCC(=O)Nc1ccc2c(c1)C(=O)c1cc(NC(=O)CC[N+]3(C)CCCCC3CC)ccc1-2 (centres undefined),inactive
4,O=C(CCN1CCCCC1)Nc1ccc2c(c1)C(=O)c1cc(NC(=O)CCN3CCCCC3)ccc1-2,inactive
5,O=C(CCN1CCN(Cc2ccccc2)CC1)Nc1ccc2c(c1)C(=O)c1cc(NC(=O)CCN3CCN(Cc4ccccc4)CC3)ccc1-2,inactive

# Tested on: SK-OV-3
# Experiment: Cytotoxicity measured in human ovarian cell line SKOV-3 using sulforhodamine B (SRB) assay.
# Type: functional, cell-based
# Procedure, shortened: as §1
row,SMILES,IC50 [µM]
1,O=C(CCN1CCOCC1)Nc1ccc2c(c1)C(=O)c1cc(NC(=O)CCN3CCOCC3)ccc1-2,> 25
2,O=C(CCN1CCC(O)CC1)Nc1ccc2c(c1)C(=O)c1cc(NC(=O)CCN3CCC(O)CC3)ccc1-2,> 25
3,C[N+]1(CCC(=O)Nc2ccc3c(c2)C(=O)c2cc(NC(=O)CC[N+]4(C)CCCCC4CCO)ccc2-3)CCCCC1CCO (centres undefined),5.2
4,O=C(CCN1CCN(c2ccccc2)CC1)Nc1ccc2c(c1)C(=O)c1cc(NC(=O)CCN3CCN(c4ccccc4)CC3)ccc1-2,> 25
5,CCC1CCCC[N+]1(C)CCC(=O)Nc1ccc2c(c1)C(=O)c1cc(NC(=O)CC[N+]3(C)CCCCC3CC)ccc1-2 (centres undefined),2.6
6,O=C(CCN1CCCCC1)Nc1ccc2c(c1)C(=O)c1cc(NC(=O)CCN3CCCCC3)ccc1-2,11
7,O=C(CCN1CCN(Cc2ccccc2)CC1)Nc1ccc2c(c1)C(=O)c1cc(NC(=O)CCN3CCN(Cc4ccccc4)CC3)ccc1-2,> 25

# Molecular target: DNA polymerase I, thermostable (Thermus aquaticus) (UniProt P19821)
# Experiment: Inhibitory activity against taq polymerase at 50 uM; No inhibition
row,inhibition,SMILES
1,inactive,O=C(CCN1CCOCC1)Nc1ccc2c(c1)C(=O)c1cc(NC(=O)CCN3CCOCC3)ccc1-2
2,inactive,O=C(CCN1CCC(O)CC1)Nc1ccc2c(c1)C(=O)c1cc(NC(=O)CCN3CCC(O)CC3)ccc1-2
3,inactive,O=C(CCN1CCN(c2ccccc2)CC1)Nc1ccc2c(c1)C(=O)c1cc(NC(=O)CCN3CCN(c4ccccc4)CC3)ccc1-2
4,inactive,O=C(CCN1CCCCC1)Nc1ccc2c(c1)C(=O)c1cc(NC(=O)CCN3CCCCC3)ccc1-2
5,inactive,O=C(CCN1CCN(Cc2ccccc2)CC1)Nc1ccc2c(c1)C(=O)c1cc(NC(=O)CCN3CCN(Cc4ccccc4)CC3)ccc1-2
